Active and inactive are the calls of the source. No cut-off for these calls is given here.
Experiments:
[1] = molecular target: Tyrosine-protein kinase SYK (Homo sapiens) (UniProt P43405); assay: Residual activity at human Syk at 10 uM in presence of 10 uM ATP relative to control
Summary of the method: (§1)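 Single-concentration counter-screen across a panel of 80 Ser/Thr and Tyr protein kinases. Compound was tested at 10 µM with ATP at 10 µM. Activity remaining in each kinase is expressed relative to control.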

[2] = molecular target: Rho-associated protein kinase 2 (Homo sapiens) (UniProt O75116); assay: Residual activity at human ROCK2 at 10 uM in presence of 10 uM ATP relative to control; summary of the method: as §1
[3] = molecular target: Tyrosine-protein kinase ABL2 (Mus musculus) (UniProt Q4JIM5); assay: Residual activity at mouse Arg at 10 uM in presence of 10 uM ATP relative to control; summary of the method: as §1
[4] = molecular target: Calcium/calmodulin-dependent protein kinase type IV (Homo sapiens) (UniProt Q16566); assay: Residual activity at human CaMK4 at 10 uM in presence of 10 uM ATP relative to control
Summary of the method: (§2)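 Panel of Ser/Thr and Tyr protein kinases, each tested with 10 µM compound in the presence of 10 µM ATP; activity expressed relative to control.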

[5] = molecular target: Serine/threonine-protein kinase D2 (Homo sapiens) (UniProt Q9BZL6); assay: Residual activity at human PKD2 at 10 uM in presence of 10 uM ATP relative to control; summary of the method: as §1
[6] = molecular target: Ribosomal protein S6 kinase alpha-3 (Homo sapiens) (UniProt P51812); assay: Residual activity at human Rsk3 at 10 uM in presence of 10 uM ATP relative to control; summary of the method: as §1
[7] = molecular target: Tyrosine-protein kinase Blk (Mus musculus) (UniProt P16277); assay: Residual activity at mouse Blk at 10 uM in presence of 10 uM ATP relative to control; summary of the method: as §1
[8] = molecular target: CDK6/cyclin D3 (Homo sapiens) (UniProt P30281+Q00534); assay: Residual activity at human CDK6/CyclinD3 at 10 uM in presence of 10 uM ATP relative to control; assay type: protein-complex assay; summary of the method: as §2
[9] = molecular target: Inhibitor of nuclear factor kappa-B kinase subunit alpha (Homo sapiens) (UniProt O15111); assay: Residual activity at human IKKalpha at 10 uM in presence of 10 uM ATP relative to control; summary of the method: as §2
[10] = molecular target: RAF proto-oncogene serine/threonine-protein kinase (Homo sapiens) (UniProt P04049); assay: Residual activity at human c-RAF at 10 uM in presence of 10 uM ATP relative to control; summary of the method: as §1
[11] = molecular target: Glycogen synthase kinase-3 beta (Homo sapiens) (UniProt P49841); assay: Residual activity at human GSK3-beta at 10 uM in presence of 10 uM ATP relative to control; summary of the method: as §2
[12] = molecular target: Protein kinase C delta type (Homo sapiens) (UniProt Q05655); assay: Residual activity at human PKCdelta at 10 uM in presence of 10 uM ATP relative to control; summary of the method: as §1
[13] = molecular target: RAC-gamma serine/threonine-protein kinase (Homo sapiens) (UniProt Q9Y243); assay: Residual activity at human PKBgamma at 10 uM in presence of 10 uM ATP relative to control; summary of the method: as §1
Rattus norvegicus [14] = assay: Half life in rat at 10 mg/kg, iv; assay type: ADME, organism-based; set-up: dose 10 mg/kg, route intravenous; conditions: in vivo
Summary of the method: (§3)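 Rats given a single 10 mg/kg dose, intravenously or orally. The compound was given as its potassium salt, prepared with KOH in THF/water, for the in vivo work.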

Mast cell = assay: Inhibition of SCF-induced PKB/Akt phosphorylation in mouse mast cells at 10 uM; assay type: functional, cell-based
Summary of the method: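 Bone marrow mast cells from 4- to 8-week-old wild-type mice, derived ≥4 weeks in 20 ng/mL SCF plus 20 ng/mL IL-3 and confirmed c-kit+ by FACS. Cells at 2.5 × 10^6/mL starved 24 h without SCF/IL-3, preincubated 20 min with compound or 1% DMSO, stimulated 15 min at 37 °C with 20 ng/mL SCF. Fixed in 1.5% paraformaldehyde, permeabilized with 0.2% Triton X-100, phospho-Ser-473 Akt read by FACS.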

[15] = molecular target: MAP kinase-activated protein kinase 5 (Homo sapiens) (UniProt Q8IW41); assay: Residual activity at human PRAK at 10 uM in presence of 10 uM ATP relative to control; summary of the method: as §1
[16] = Cmax in rat at 10 mg/kg, iv; assay type: ADME, organism-based; set-up: dose 10 mg/kg, route intravenous; conditions: in vivo; summary of the method: as §3
[17] = molecular target: Mitogen-activated protein kinase 9 (Homo sapiens) (UniProt P45984); assay: Residual activity at human JNK2-alpha-2 at 10 uM in presence of 10 uM ATP relative to control; summary of the method: as §1
[18] = molecular target: Proto-oncogene tyrosine-protein kinase Src (Homo sapiens) (UniProt P12931); assay: Residual activity at human cSRC at 10 uM in presence of 10 uM ATP relative to control; summary of the method: as §1
[19] = molecular target: Tyrosine-protein kinase Lyn (Homo sapiens) (UniProt P07948); assay: Residual activity at human Lyn at 10 uM in presence of 10 uM ATP relative to control; summary of the method: as §1
[20] = molecular target: BDNF/NT-3 growth factors receptor (Homo sapiens) (UniProt Q16620); assay: Residual activity at human TrkB at 10 uM in presence of 10 uM ATP relative to control; summary of the method: as §1
[21] = molecular target: RAC-alpha serine/threonine-protein kinase (Homo sapiens) (UniProt P31749); assay: Residual activity at human PKBalpha at 10 uM in presence of 10 uM ATP relative to control; summary of the method: as §1
THP-1 = assay: Inhibition of MCP1-induced chemotaxis of THP1 cells; assay type: functional, cell-based; conditions: Homo sapiens
[22] = molecular target: Inhibitor of nuclear factor kappa-B kinase subunit beta (Homo sapiens) (UniProt O14920); assay: Residual activity at human IKK-beta at 10 uM in presence of 10 uM ATP relative to control; summary of the method: as §2
[23] = molecular target: RAC-beta serine/threonine-protein kinase (Homo sapiens) (UniProt P31751); assay: Residual activity at human PKBbeta at 10 uM in presence of 10 uM ATP relative to control; summary of the method: as §1
[24] = molecular target: 3-phosphoinositide-dependent protein kinase 1 (Homo sapiens) (UniProt O15530); assay: Residual activity at human PDK1 at 10 uM in presence of 10 uM ATP relative to control; summary of the method: as §1
Rattus norvegicus [25] = assay: Volume of distribution in rat at 10 mg/kg, iv; assay type: ADME, organism-based; set-up: dose 10 mg/kg, route intravenous; conditions: in vivo
Summary of the method: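 Given to rats as a single 10 mg/kg intravenous dose of the potassium salt, run alongside a matching oral arm. Pharmacokinetic parameters derived were CL, AUC, Cmax, t1/2 and Vd.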

[26] = molecular target: Dual specificity mitogen-activated protein kinase kinase 1 (Homo sapiens) (UniProt Q02750); assay: Residual activity at human MEK1 at 10 uM in presence of 10 uM ATP relative to control; summary of the method: as §1
[27] = molecular target: Tyrosine-protein kinase ZAP-70 (Homo sapiens) (UniProt P43403); assay: Residual activity at human ZAP70 at 10 uM in presence of 10 uM ATP relative to control; summary of the method: as §1
[28] = molecular target: MAP kinase-activated protein kinase 2 (Homo sapiens) (UniProt P49137); assay: Residual activity at human MAPKAPK2 at 10 uM in presence of 10 uM ATP relative to control; summary of the method: as §1
Sequence of MAP kinase-activated protein kinase 2 (Homo sapiens) (P49137 whole entry, looked up): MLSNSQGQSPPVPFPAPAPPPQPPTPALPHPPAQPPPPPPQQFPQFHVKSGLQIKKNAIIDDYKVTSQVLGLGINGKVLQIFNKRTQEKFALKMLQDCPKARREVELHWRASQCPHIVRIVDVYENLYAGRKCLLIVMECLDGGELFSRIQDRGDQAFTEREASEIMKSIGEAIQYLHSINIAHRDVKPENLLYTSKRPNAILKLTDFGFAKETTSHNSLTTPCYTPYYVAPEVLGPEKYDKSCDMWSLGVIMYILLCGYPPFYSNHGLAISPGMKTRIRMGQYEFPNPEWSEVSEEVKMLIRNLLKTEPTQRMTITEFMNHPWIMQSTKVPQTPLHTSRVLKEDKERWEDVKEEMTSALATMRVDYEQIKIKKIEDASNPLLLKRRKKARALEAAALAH

Sequence of RAF proto-oncogene serine/threonine-protein kinase (Homo sapiens) (P04049 whole entry): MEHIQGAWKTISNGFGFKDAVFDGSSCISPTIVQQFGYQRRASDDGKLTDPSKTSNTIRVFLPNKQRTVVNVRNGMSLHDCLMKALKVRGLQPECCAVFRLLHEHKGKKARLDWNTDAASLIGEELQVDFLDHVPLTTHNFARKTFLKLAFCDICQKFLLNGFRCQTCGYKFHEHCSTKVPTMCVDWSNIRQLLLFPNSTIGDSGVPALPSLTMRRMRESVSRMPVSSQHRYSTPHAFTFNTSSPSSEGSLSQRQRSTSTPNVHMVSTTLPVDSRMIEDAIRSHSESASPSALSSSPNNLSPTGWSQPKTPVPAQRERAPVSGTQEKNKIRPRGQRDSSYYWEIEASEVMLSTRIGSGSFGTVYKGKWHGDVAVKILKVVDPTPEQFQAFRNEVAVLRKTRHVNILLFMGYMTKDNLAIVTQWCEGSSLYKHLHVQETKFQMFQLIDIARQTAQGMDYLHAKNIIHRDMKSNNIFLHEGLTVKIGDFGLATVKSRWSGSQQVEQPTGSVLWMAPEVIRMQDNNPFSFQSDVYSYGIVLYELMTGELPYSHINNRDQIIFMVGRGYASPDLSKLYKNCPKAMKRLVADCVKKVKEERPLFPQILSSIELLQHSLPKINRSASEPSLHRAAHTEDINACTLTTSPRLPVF
Sequence of Inhibitor of nuclear factor kappa-B kinase subunit alpha (Homo sapiens) (O15111 whole entry): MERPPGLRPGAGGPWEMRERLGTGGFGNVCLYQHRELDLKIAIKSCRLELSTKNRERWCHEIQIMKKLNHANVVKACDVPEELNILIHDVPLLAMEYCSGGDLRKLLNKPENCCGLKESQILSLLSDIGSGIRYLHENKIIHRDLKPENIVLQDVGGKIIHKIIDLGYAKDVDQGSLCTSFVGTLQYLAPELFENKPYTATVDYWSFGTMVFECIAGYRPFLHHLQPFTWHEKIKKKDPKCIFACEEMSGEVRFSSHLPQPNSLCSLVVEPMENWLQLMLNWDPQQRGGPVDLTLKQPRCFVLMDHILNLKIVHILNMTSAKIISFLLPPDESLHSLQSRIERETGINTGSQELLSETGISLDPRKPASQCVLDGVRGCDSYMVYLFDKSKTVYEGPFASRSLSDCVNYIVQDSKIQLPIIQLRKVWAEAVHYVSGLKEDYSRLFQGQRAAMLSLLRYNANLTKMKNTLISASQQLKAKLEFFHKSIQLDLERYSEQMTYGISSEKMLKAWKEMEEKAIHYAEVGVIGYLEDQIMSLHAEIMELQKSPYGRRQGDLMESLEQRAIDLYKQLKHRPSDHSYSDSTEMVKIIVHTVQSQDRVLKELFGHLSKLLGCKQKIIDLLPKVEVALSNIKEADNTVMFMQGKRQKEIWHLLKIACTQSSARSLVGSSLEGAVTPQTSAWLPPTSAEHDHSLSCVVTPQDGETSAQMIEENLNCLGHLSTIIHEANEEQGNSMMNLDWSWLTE
Sequence of RAC-gamma serine/threonine-protein kinase (Homo sapiens) (Q9Y243 whole entry): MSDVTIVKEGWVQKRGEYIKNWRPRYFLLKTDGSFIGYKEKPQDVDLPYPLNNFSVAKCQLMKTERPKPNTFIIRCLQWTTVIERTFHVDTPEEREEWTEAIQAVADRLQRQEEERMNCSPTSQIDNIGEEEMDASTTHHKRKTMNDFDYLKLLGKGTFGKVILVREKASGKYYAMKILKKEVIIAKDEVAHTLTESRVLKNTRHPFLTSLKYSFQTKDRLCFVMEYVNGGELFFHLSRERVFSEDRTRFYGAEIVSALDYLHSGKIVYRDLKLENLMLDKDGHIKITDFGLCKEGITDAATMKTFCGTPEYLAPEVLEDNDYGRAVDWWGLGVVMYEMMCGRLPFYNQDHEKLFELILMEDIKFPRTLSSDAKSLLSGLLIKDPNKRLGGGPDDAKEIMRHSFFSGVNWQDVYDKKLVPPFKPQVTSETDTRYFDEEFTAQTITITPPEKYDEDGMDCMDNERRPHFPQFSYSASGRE
Sequence of Calcium/calmodulin-dependent protein kinase type IV (Homo sapiens) (Q16566 whole entry): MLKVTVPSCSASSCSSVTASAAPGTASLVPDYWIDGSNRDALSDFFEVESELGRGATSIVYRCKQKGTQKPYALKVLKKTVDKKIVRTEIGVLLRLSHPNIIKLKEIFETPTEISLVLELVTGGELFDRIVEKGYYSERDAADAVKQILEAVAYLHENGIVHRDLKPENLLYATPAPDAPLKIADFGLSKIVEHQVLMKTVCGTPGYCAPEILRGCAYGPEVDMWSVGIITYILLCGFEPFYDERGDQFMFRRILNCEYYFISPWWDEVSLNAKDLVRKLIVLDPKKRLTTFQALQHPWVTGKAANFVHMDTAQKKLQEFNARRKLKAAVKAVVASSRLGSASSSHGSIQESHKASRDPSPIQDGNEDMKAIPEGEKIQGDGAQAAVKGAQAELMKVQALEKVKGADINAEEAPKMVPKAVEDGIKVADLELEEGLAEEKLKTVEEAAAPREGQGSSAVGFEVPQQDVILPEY
Sequence of Mitogen-activated protein kinase 9 (Homo sapiens) (P45984 whole entry, looked up): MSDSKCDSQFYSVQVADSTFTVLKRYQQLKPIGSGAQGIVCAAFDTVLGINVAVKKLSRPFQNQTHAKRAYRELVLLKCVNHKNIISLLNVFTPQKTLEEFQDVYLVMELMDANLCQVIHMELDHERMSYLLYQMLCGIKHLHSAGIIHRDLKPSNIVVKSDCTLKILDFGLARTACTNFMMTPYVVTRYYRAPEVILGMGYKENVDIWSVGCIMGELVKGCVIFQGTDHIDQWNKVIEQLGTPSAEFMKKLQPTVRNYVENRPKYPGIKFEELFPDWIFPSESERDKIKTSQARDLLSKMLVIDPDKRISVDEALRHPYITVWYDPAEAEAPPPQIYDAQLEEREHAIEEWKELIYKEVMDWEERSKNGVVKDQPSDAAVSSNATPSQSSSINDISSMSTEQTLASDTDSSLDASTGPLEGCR
Sequence of Tyrosine-protein kinase ZAP-70 (Homo sapiens) (P43403 whole entry): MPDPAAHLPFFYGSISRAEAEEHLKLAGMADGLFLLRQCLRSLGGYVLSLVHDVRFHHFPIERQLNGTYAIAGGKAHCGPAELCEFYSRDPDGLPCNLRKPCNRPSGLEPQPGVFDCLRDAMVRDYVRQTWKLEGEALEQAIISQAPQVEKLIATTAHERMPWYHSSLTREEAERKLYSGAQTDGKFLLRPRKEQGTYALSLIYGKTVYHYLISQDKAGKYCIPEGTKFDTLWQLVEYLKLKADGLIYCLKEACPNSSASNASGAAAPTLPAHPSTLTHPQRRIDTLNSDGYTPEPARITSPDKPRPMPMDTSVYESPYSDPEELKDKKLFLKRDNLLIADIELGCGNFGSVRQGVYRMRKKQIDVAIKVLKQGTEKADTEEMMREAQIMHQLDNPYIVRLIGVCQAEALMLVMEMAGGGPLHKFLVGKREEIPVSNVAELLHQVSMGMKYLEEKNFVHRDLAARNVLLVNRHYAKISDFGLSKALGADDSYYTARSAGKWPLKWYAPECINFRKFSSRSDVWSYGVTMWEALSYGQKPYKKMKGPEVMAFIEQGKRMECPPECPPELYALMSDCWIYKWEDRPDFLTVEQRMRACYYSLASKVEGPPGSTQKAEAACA
Sequence of Tyrosine-protein kinase Lyn (Homo sapiens) (P07948 2-512 limits assumed): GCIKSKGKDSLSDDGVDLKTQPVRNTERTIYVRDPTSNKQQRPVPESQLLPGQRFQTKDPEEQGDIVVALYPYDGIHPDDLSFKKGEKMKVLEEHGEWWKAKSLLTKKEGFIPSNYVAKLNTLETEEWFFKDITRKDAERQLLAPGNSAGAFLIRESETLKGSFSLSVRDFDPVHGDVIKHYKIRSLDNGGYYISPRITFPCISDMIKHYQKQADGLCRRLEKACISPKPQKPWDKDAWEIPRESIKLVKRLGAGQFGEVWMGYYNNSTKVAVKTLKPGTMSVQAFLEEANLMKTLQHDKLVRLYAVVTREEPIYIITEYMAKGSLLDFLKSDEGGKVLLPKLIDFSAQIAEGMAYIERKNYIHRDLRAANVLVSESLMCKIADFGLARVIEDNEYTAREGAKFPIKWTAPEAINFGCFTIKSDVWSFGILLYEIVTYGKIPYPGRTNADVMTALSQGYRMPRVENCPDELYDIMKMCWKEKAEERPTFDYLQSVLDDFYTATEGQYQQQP
Sequence of Dual specificity mitogen-activated protein kinase kinase 1 (Homo sapiens) (Q02750 whole entry): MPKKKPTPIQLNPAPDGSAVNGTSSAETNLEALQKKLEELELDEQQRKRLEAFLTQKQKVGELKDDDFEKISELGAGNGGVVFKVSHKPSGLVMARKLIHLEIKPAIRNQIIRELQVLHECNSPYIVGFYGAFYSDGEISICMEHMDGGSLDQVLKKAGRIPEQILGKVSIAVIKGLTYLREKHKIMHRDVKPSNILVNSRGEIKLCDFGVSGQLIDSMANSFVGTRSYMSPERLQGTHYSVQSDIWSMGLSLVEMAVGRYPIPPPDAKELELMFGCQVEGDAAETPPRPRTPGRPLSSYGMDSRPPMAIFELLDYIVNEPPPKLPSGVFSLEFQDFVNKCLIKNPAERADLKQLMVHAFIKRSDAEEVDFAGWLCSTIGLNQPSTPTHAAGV

Activity [1]: 93%
Activity [2]: 90%
Activity [3]: 85%
Activity [4]: 111%
Activity [5]: 91%
Activity [6]: 73%
Activity [7]: 70%
Activity [8]: 89%
Activity [9]: 82%
Activity [10]: 99%
Activity [11]: 84%
Activity [12]: 109%
Activity [13]: 96%
T1/2 (Rattus norvegicus [14]): 39 min
Activity [15]: 95%
Cmax [16]: 11400 ng/mL
Activity [17]: 97%
Activity [18]: 66%
Activity [19]: 101%
Activity [20]: 98%
Activity [21]: 97%
IC50 (THP-1): 53 µM
Activity [22]: 89%
Activity [23]: 103%
Activity [24]: 104%
Vdss (Rattus norvegicus [25]): 25.3 L/kg
Activity [26]: 96%
Activity [27]: 159%
Activity [28]: 117%
SMILES: O=C1NC(=O)/C(=C/c2ccc(-c3ccc(F)cc3O)o2)S1
Activity (Mast cell): inactive

From ChEMBL document CHEMBL1138050, “Furan-2-ylmethylene thiazolidinediones as novel, potent, and selective inhibitors of phosphoinositide 3-kinase gamma” (J Med Chem, 2006)
